Activity calls are given as the source filed them. No cut-off for these calls is given here.
Legend:
Leishmania tropica [1] = assay: Growth inhibition of Leishmania tropica promastigotes expressing MDR1 at 10 uM after 72 hrs by MTT assay in presence of daunorubicin relative to control; type: functional; conditions: for inhibition of growth at 10 µM: MDR1, 72 h, read-out: GI
In short: (§1)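 L. tropica promastigotes in log phase were resuspended at 6×10^6 cells/mL in modified RPMI 1640 with 20% heat-inactivated FBS and exposed to compound for 72 h at 28 °C. Viability was read by MTT. The resistant line overexpresses a Pgp-like transporter and is maintained in 150 µM daunorubicin.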

NIH3T3 [2] = assay: Intrinsic cytotoxicity against mouse NIH/3T3 cells overexpressing MDR1 after 72 hrs by MTT assay; type: functional, cell-based; conditions: NIH3T3, 72 h
[3] = Intrinsic cytotoxicity against wild type mouse NIH/3T3 cells after 72 hrs by MTT assay; type: cell-based; conditions: NIH3T3, 72 h
NIH3T3 [4] = assay: Resistance index, ratio of IC50 for mouse NIH/3T3 cells expressing MDR1 to IC50 for wild type mouse NIH/3T3 cells
In short: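 Cells were plated at 3.5×10^3 per well and attached for 24 h. MDR1 and wild-type NIH-3T3 cells were exposed for 72 h at 37 °C to increasing daunorubicin, with or without 10, 3 or 1 µM modulator. Growth was read by MTT, and IC50 came from four-parameter logistic fits. RI is the IC50 in MDR1 cells divided by the IC50 in wild-type cells. Three independent experiments.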

[5] = Intrinsic cytotoxicity against wild type mouse NIH/3T3 cells at 10 uM after 72 hrs by MTT assay; type: cell-based, NIH3T3; conditions: wild type NIH/3T3 cells, read-out: INH
In short: (§2)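 Wild-type or MDR1 NIH-3T3 cells were plated at 3.5×10^3 per well and allowed to attach for 24 h at 37 °C under 5% CO2. Compound was then added at 10 µM and intrinsic cytotoxicity was measured by MTT colorimetric assay. Mean ±SD of three independent experiments performed in triplicate.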

[6] = target: T1, Broad substrate specificity ATP-binding cassette transporter ABCG2 (Homo sapiens, UniProt Q9UNQ0); assay: Inhibition of BCRP expressed in HEK293 cells assessed as mitoxantrone accumulation at 10 uM by spectrofluorimetry; type: cell-based; conditions: hek293, 10 µM
T1 sequence (Q9UNQ0 whole entry): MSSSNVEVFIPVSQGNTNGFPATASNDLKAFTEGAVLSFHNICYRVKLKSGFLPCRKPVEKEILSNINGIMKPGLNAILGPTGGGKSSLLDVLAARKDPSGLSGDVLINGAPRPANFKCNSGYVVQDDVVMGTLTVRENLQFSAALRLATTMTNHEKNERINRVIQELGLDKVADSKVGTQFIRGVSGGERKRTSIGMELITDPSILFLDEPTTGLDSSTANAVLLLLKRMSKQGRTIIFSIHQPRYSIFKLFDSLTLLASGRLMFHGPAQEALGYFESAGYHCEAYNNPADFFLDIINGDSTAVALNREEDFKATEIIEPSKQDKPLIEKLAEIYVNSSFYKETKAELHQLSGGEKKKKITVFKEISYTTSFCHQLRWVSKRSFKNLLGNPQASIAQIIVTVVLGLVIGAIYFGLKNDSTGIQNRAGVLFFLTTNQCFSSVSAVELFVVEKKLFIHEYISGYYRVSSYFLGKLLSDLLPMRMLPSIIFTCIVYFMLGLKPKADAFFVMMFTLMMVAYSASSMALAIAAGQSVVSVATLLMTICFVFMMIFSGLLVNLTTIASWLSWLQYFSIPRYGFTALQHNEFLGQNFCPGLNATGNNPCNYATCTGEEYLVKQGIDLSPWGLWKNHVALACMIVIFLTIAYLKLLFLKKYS
In short: (§3)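 Transfected cell monolayers were incubated 2 h at 37 °C with or without 10 µM compound in DMEM plus 10% HIFBS. Substrates were 5 µM mitoxantrone for HEK293-BCRP (R482) or 2 µM calcein-AM for 2008-MRP1. Cells were washed twice, lysed overnight at 4 °C in the dark in 20 mM Tris-HCl pH 7.4 with 0.2% SDS, and lysate fluorescence was read on a microplate spectrofluorometer.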

[7] = target: T2, ATP-dependent translocase ABCB1 (Homo sapiens, UniProt P08183); assay: Inhibition of human MDR1 overexpressed in mouse NIH/3T3 cells assessed as daunorubicin accumulation by flow cytometry relative to control; type: cell-based; conditions: nih3t3
T2 sequence (P08183 whole entry): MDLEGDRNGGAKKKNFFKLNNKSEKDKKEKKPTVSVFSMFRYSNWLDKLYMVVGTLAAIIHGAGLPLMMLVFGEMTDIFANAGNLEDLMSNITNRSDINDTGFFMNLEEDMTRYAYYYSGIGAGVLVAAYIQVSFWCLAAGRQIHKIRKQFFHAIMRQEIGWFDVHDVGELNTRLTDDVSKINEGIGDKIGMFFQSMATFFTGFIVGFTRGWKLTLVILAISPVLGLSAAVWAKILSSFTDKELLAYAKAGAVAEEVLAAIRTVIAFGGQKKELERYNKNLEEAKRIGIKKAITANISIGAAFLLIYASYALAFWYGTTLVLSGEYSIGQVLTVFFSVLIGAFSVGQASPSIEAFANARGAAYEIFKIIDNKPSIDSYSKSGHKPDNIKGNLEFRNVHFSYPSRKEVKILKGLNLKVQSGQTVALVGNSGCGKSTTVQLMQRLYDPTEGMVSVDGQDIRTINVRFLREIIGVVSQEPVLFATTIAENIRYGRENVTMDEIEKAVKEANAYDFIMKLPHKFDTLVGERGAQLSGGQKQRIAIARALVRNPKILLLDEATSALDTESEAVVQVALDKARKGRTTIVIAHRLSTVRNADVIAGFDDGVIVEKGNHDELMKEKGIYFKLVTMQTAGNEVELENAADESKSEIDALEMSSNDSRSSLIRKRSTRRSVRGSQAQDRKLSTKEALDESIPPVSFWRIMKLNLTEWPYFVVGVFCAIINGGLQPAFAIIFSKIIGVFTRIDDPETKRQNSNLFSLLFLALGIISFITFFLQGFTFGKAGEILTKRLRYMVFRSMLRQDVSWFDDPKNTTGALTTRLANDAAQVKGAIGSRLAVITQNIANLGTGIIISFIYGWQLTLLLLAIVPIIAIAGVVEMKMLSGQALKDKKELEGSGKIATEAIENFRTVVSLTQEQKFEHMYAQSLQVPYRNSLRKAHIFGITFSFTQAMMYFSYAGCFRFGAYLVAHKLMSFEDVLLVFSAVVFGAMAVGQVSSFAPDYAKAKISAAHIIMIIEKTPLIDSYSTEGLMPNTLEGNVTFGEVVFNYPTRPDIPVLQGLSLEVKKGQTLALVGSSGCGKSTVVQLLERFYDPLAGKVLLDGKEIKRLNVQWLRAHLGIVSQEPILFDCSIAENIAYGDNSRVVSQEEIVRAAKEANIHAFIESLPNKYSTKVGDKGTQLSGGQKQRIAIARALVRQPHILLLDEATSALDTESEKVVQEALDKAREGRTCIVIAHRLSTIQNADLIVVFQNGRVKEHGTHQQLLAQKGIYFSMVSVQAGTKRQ
In short: (§4)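 MDR1 and wild-type NIH-3T3 cells were incubated 0.5 h at 37 °C in DMEM plus 10% HIFBS with 2 µM daunorubicin and varying compound concentrations. Cells were washed, trypsinized, taken up in cold PBS, gated to exclude debris, and FL2 fluorescence was measured. Signals were converted to % Pgp inhibition normalized to wild type and fitted to y = Bmax·x/(Ki + x). Three experiments in triplicate.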

NIH3T3 [8] = assay: Intrinsic cytotoxicity against mouse NIH/3T3 cells overexpressing MDR1 at 10 uM after 72 hrs by MTT assay; type: functional; conditions: NIH3T3, 72 h; in short: as §2
[9] = target: T2, ATP-dependent translocase ABCB1; assay: Inhibition of human MDR1 overexpressed in mouse NIH/3T3 cells assessed as daunorubicin accumulation by flow cytometry; type: cell-based, NIH3T3; in short: as §4
[10] = target: T2, ATP-dependent translocase ABCB1; assay: Inhibition of human MDR1 overexpressed in mouse NIH/3T3 cells assessed as daunorubicin accumulation at 10 uM by spectrofluorimetry; type: cell-based; conditions: nih3t3, 10 µM
In short: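 NIH-3T3 cells transfected with human MDR1-G185 were incubated 2 h at 37 °C with 10 µM daunorubicin, with or without 10 µM compound, in DMEM plus 10% HIFBS. Cells were washed twice, lysed in SDS/Tris buffer pH 7.4 overnight at 4 °C, and read by plate fluorometry. Uptake is expressed relative to wild-type NIH-3T3 accumulation (100%). Three independent experiments, ±SD.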

[11] = target: Multidrug resistance-associated protein 1 (Homo sapiens, UniProt P33527); assay: Inhibition of MRP1 expressed in human 2008 cells assessed as calcein-AM accumulation at 10 uM by spectrofluorimetry; type: cell-based; conditions: human, 2008, 10 µM; in short: as §3
Multidrug resistance-associated protein 1, sequence (P33527 whole entry): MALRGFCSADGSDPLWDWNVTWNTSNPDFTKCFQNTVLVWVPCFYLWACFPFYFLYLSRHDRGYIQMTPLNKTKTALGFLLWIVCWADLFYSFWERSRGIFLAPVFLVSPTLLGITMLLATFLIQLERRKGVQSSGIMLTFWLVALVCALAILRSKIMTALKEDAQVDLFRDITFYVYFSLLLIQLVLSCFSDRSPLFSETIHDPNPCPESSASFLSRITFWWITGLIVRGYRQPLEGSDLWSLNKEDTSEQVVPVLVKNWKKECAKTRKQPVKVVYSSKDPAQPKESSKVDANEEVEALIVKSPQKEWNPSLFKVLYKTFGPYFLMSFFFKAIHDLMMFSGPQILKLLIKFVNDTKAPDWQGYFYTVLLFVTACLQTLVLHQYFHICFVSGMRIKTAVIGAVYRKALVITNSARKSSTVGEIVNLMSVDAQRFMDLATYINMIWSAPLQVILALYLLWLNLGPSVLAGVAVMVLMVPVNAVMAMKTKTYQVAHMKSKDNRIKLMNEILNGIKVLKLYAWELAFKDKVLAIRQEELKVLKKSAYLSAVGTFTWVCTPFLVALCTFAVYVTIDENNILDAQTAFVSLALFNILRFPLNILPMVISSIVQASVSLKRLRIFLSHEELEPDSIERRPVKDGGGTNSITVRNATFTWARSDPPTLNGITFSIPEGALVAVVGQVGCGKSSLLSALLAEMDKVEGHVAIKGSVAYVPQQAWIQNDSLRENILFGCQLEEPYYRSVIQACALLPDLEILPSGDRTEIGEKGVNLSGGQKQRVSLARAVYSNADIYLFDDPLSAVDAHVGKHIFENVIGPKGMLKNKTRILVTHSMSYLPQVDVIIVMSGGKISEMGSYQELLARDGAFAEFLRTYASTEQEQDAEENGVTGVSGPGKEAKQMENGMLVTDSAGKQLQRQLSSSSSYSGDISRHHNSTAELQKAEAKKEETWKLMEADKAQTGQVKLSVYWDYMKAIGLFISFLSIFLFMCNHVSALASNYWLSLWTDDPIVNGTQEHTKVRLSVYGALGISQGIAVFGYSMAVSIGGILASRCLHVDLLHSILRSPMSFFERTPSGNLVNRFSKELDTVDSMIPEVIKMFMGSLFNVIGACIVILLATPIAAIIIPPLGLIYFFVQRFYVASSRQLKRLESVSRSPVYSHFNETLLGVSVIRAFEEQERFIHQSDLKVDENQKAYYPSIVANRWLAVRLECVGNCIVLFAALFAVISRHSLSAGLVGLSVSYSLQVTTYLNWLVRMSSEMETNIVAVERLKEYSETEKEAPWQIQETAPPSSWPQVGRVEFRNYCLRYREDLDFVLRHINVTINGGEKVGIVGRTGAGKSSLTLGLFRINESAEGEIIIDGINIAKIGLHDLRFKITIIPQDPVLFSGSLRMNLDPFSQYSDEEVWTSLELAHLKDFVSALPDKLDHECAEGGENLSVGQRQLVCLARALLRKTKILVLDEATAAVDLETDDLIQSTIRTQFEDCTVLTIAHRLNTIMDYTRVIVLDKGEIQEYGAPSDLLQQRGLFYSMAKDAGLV

Leishmania tropica [12] = assay: Growth inhibition of wild type Leishmania tropica promastigotes at 10 uM after 72 hrs by MTT assay relative to control; type: functional; conditions: read-out: GI; in short: as §1
[13] = Intrinsic cytotoxicity against wild type mouse NIH/3T3 cells at 3 uM after 72 hrs by MTT assay; conditions: wild type NIH/3T3 cells
NIH3T3 [14] = assay: Intrinsic cytotoxicity against mouse NIH/3T3 cells overexpressing MDR1 at 3 uM after 72 hrs by MTT assay; type: functional; conditions: NIH3T3, 72 h

## CC1(C)OC2=C(C(=O)C(=O)C3=C2OC(C)(C)[C@H]2COc4c(Br)cc(Br)cc4[C@@H]32)[C@@H]2c3cc(Br)cc(Br)c3OC[C@@H]21
Leishmania tropica [1]
  Activity: inactive

## COc1cccc2c1C(=O)c1c(O)c3c(c(O)c1C2=O)C[C@@](O)(C(C)=O)C[C@@H]3O[C@H]1C[C@H](N)[C@H](O)[C@H](C)O1 [DAUNORUBICIN]
NIH3T3 [2]
  IC50: 1010 nM
[3]
  IC50: 44 nM
NIH3T3 [4]
  Ratio IC50: 23

## COc1ccc2c(c1)OC[C@@H]1[C@H]2C2=C(OC1(C)C)C(=O)C1=C(OC(C)(C)[C@@H]3COc4cc(OC)ccc4[C@H]13)C2=O
[5]
  cytotoxicity at 72 h, 10 µM: 6.5%
[6]
  Activity: Not Active
[7]
  inhibition (INH): 104.3%
Leishmania tropica [1]
  Activity: inactive
NIH3T3 [8]
  inhibition at 10 µM: 0%
[9]
  Ki: 510 nM
[10]
  Activity: Active
[11]
  Activity: Not Active

## CC1(C)OC2=C(C(=O)C(=O)C3=C2OC(C)(C)[C@H]2COc4ccc(Br)cc4[C@@H]32)[C@@H]2c3cc(Br)ccc3OC[C@@H]21
Leishmania tropica [12]
  inhibition of growth at 10 µM: 75%
Leishmania tropica [1]
  inhibition of growth at 10 µM: > 75%

## CC1(C)OC2=C(C(=O)C(=O)C3=C2OC(C)(C)[C@H]2COc4c(Br)cc(Br)cc4[C@@H]32)[C@H]2c3cc(Br)cc(Br)c3OC[C@H]21
Leishmania tropica [1]
  Activity: inactive

## C[C@@H]1CC[C@@H]2[C@@H](C1)C1=C(OC2(C)C)C(=O)C2=C(OC(C)(C)[C@@H]3CC[C@@H](C)C[C@@H]23)C1=O
[5]
  cytotoxicity at 72 h, 10 µM: 0%
[6]
  Activity: Not Active
[7]
  inhibition (INH): 72%
NIH3T3 [8]
  inhibition at 10 µM: 18.1%
[9]
  Ki: 770 nM
[10]
  Activity: Active
[11]
  Activity: Not Active

## COc1ccc2c(c1)OC[C@H]1[C@@H]2C2=C(OC1(C)C)C1=C(C(=O)C2=O)[C@@H]2c3ccc(OC)cc3OC[C@@H]2C(C)(C)O1
[5]
  cytotoxicity at 72 h, 10 µM: 24.7%
[6]
  Activity: Not Active
[7]
  inhibition (INH): 112.5%
Leishmania tropica [1]
  inhibition of growth at 10 µM: > 75%
NIH3T3 [8]
  inhibition at 10 µM: 10.8%
[9]
  Ki: 1040 nM
[10]
  Activity: Active
[11]
  Activity: Not Active

## CC1(C)OC2=C(C(=O)C(=O)C3=C2OC(C)(C)[C@H]2COc4ccc(Br)cc4[C@@H]32)[C@H]2c3cc(Br)ccc3OC[C@H]21
Leishmania tropica [1]
  Activity: inactive

## COc1ccc(CCN(C)CCCC(C#N)(c2ccc(OC)c(OC)c2)C(C)C)cc1OC (stereo not drawn)
NIH3T3 [8]
  inhibition at 10 µM: 11.2%

## C[C@@H]1CC[C@H]2[C@H](C1)C1=C(OC2(C)C)C2=C(C(=O)C1=O)[C@H]1C[C@@H](C)CC[C@@H]1C(C)(C)O2
Leishmania tropica [1]
  inhibition of growth at 10 µM: > 75%

## COc1ccc2c(c1)OC[C@H]1[C@@H]2C2=C(OC1(C)C)C1=C(C(=O)C2=O)[C@H]2c3ccc(OC)cc3OC[C@H]2C(C)(C)O1
[5]
  cytotoxicity at 72 h, 10 µM: 9.7%
[6]
  Activity: Not Active
[7]
  inhibition (INH): 105.8%
Leishmania tropica [1]
  Activity: inactive
NIH3T3 [8]
  inhibition at 10 µM: 3.5%
[9]
  Ki: 420 nM
[10]
  Activity: Active
[11]
  Activity: Not Active

## CC1(C)OC2=C(C(=O)C(=O)C3=C2OC(C)(C)[C@H]2COc4ccc5ccccc5c4[C@@H]32)[C@@H]2c3c(ccc4ccccc34)OC[C@@H]21
Leishmania tropica [1]
  inhibition of growth at 10 µM: 100%

## C[C@H]1CC[C@@H]2[C@@H]1C1=C(OC2(C)C)C2=C(C(=O)C1=O)[C@H]1[C@@H](CC[C@@H]1C)C(C)(C)O2
Leishmania tropica [1]
  inhibition of growth at 10 µM: > 75%

## CC1(C)OC2=C(C(=O)C3=C(C2=O)[C@H]2c4cc(Br)ccc4OC[C@H]2C(C)(C)O3)[C@H]2c3cc(Br)ccc3OC[C@H]21
Leishmania tropica [1]
  Activity: inactive

## O[C@@H](COc1cccc2ncccc12)CN1CCN([C@@H]2c3ccccc3[C@@H]3[C@H](c4ccccc42)C3(F)F)CC1 [ZOSUQUIDAR]
[5]
  cytotoxicity at 72 h, 10 µM: 2.4%
[13]
  cytotoxicity at 72 h, 3 µM: 2.4%
NIH3T3 [8]
  inhibition at 10 µM: 3.1%
NIH3T3 [14]
  inhibition at 3 µM: 3.1%

Reference: ChEMBL document CHEMBL1152290, “Bis-pyranobenzoquinones as a new family of reversal agents of the multidrug resistance phenotype mediated by P-glycoprotein in mammalian cells and the protozoan parasite Leishmania” (J Med Chem, 2008)
